ChEMBL document CHEMBL3232947, “Inhibitory effect of turmeric curcuminoids on FLT3 expression and cell cycle arrest in the FLT3-overexpressing EoL-1 leukemic cell line” (J Nat Prod, 2014)

Key:
[1] = Cytotoxicity against human EOL-1 cells after 48 hrs by MTT assay; type: functional, cell-based; conditions: EOL1, 48 h
Outline: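 Cells seeded at 5.0 × 10^4/well, preincubated 24 h at 37 °C, then exposed to 1.56–50 μM for 48 h (0.1% DMSO vehicle); MTT 4 h at 37 °C, formazan dissolved in DMSO, A578 (ref 630 nm). IC50 = lowest concentration giving 50% growth reduction vs vehicle; mean ± SEM, three independent experiments in triplicate.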

EOL1 [2] = assay: Reduction in Flt3 protein level in human EOL-1 cells at 10 uM after 12 hrs by Western blot analysis; type: functional; conditions: EOL1, 12 h
Outline: (§1)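 Treated EoL-1 lysed in RIPA buffer, protein by Folin-Lowry, resolved on 12% SDS-PAGE; probed with rabbit polyclonal anti-FLT3 or anti-STAT5A (1:500) and anti-GAPDH (1:1000), HRP anti-rabbit secondary, chemiluminescence. Band intensities normalized to GAPDH and compared with vehicle control; mean ± SEM, three independent experiments.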

EOL1 [3] = assay: Reduction in Flt3 protein level in human EOL-1 cells at 10 uM after 24 hrs by Western blot analysis; type: functional; conditions: EOL1, 24 h; outline: as §1
EOL1 [4] = assay: Reduction in Flt3 protein level in human EOL-1 cells at 10 uM after 48 hrs by Western blot analysis; type: functional; conditions: EOL1, 48 h; outline: as §1
[5] = Cell cycle arrest in human EOL-1 cells assessed as accumulation at G0/G1 phase at 4 uM after 48 hrs by flow cytometry (reference value: 54 %); type: functional, cell-based; conditions: EOL1
[6] = Cell cycle arrest in human EOL-1 cells assessed as accumulation at G0/G1 phase at 3 uM after 12 hrs by flow cytometry (reference value: 54 %); type: functional, cell-based; conditions: EOL1
[7] = Cell cycle arrest in human EOL-1 cells assessed as accumulation at G0/G1 phase at 5 uM after 12 hrs by flow cytometry (reference value: 54 %); type: functional, cell-based; conditions: EOL1
EOL1 [8] = assay: Reduction in Flt3 protein level in human EOL-1 cells at 4 uM after 12 hrs by Western blot analysis; type: functional; conditions: EOL1, 12 h; outline: as §1
EOL1 [9] = assay: Reduction in Flt3 protein level in human EOL-1 cells at 4 uM after 24 hrs by Western blot analysis; type: functional; conditions: EOL1, 24 h; outline: as §1
EOL1 [10] = assay: Reduction in Flt3 protein level in human EOL-1 cells at 4 uM after 48 hrs by Western blot analysis; type: functional; conditions: EOL1, 48 h; outline: as §1
EOL1 [11] = assay: Reduction in Flt3 protein level in human EOL-1 cells at 3 uM after 12 hrs by Western blot analysis; type: functional; conditions: EOL1, 12 h; outline: as §1
EOL1 [12] = assay: Reduction in Flt3 protein level in human EOL-1 cells at 5 uM after 12 hrs by Western blot analysis; type: functional; conditions: EOL1, 12 h; outline: as §1
EOL1 [13] = assay: Reduction in STAT5A protein level in human EOL-1 cells at 3 uM after 12 hrs by Western blot analysis; type: functional; conditions: EOL1, 12 h; outline: as §1
EOL1 [14] = assay: Reduction in STAT5A protein level in human EOL-1 cells at 4 uM after 12 hrs by Western blot analysis; type: functional; conditions: EOL1, 12 h; outline: as §1
EOL1 [15] = assay: Reduction in STAT5A protein level in human EOL-1 cells at 5 uM after 12 hrs by Western blot analysis; type: functional; conditions: EOL1, 12 h; outline: as §1
EOL1 [16] = assay: Reduction in STAT5A protein level in human EOL-1 cells after 12 hrs by Western blot analysis; type: functional, cell-based; outline: as §1
EOL1 [17] = assay: Reduction in Flt3 protein level in human EOL-1 cells after 12 hrs by Western blot analysis; type: functional, cell-based; outline: as §1
[18] = Antiproliferative activity against human EOL-1 cells at 3 uM after 12 hrs by trypan blue exclusion assay; type: functional, EOL1
Outline: (§2)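 EoL-1 cells (RPMI-1640, 10% fetal calf serum, L-glutamine, penicillin/streptomycin) exposed 12 h; viable counts by trypan blue exclusion over time; growth rate (cells/h) taken as slope of cell number vs incubation time, compared with vehicle-control growth rate.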

[19] = Antiproliferative activity against human EOL-1 cells at 4 uM after 12 hrs by trypan blue exclusion assay; type: functional, EOL1; outline: as §2
[20] = Antiproliferative activity against human EOL-1 cells at 5 uM after 12 hrs by trypan blue exclusion assay; type: functional, EOL1; outline: as §2
[21] = Cell cycle arrest in human EOL-1 cells assessed as accumulation at G0/G1 phase at 4 uM after 12 hrs by flow cytometry (reference value: 54 %); type: functional, cell-based; conditions: EOL1
[22] = Cell cycle arrest in human EOL-1 cells assessed as accumulation at G0/G1 phase at 4 uM after 24 hrs by flow cytometry (reference value: 54 %); type: functional, cell-based; conditions: EOL1
[23] = Cell cycle arrest in human EOL-1 cells assessed as accumulation at G0/G1 phase after 12 hrs by flow cytometry relative to control; conditions: EOL1
EOL1 [24] = assay: Reduction in Flt3 protein level in human EOL-1 cells at 15 uM after 24 hrs by Western blot analysis; type: functional; conditions: EOL1, 24 h; outline: as §1
EOL1 [25] = assay: Reduction in Flt3 protein level in human EOL-1 cells at 15 uM after 48 hrs by Western blot analysis; type: functional; conditions: EOL1, 48 h; outline: as §1

## COc1cc(/C=C/C(O)=C/C(=O)/C=C/c2ccc(O)cc2)ccc1O [DEMETHOXYCURCUMIN]
[1]
  IC50: 15.6 µM
EOL1 [2]
  inhibition at 10 µM: 4%
EOL1 [3]
  inhibition at 10 µM: 32%
EOL1 [4]
  inhibition at 10 µM: 46%

## COc1cc(/C=C/C(=O)CC(=O)/C=C/c2ccc(O)c(OC)c2)ccc1O [CURCUMIN]
[5]
  Activity: 54%
[6]
  Activity: 66%
[7]
  Activity: 75%
[1]
  IC50: 6.7 µM
EOL1 [8]
  inhibition at 4 µM: 37%
EOL1 [9]
  inhibition at 4 µM: 33%
EOL1 [10]
  inhibition at 4 µM: 12%
EOL1 [11]
  inhibition at 3 µM: 17%
EOL1 [12]
  inhibition at 5 µM: 70%
EOL1 [13]
  inhibition at 3 µM: 13%
EOL1 [14]
  inhibition at 4 µM: 44%
EOL1 [15]
  inhibition at 5 µM: 82%
EOL1 [16]
  inhibition: Dose-dependent effect
EOL1 [17]
  inhibition: Dose-dependent effect
[18]
  Activity: 17%
[19]
  Activity: 25%
[20]
  Activity: 58%
[21]
  Activity: 71%
[22]
  Activity: 58%
[23]
  Activity: Dose-dependent effect

## O=C(/C=C/c1ccc(O)cc1)CC(=O)/C=C/c1ccc(O)cc1 [BISDEMETHOXYCURCUMIN]
[1]
  IC50: 22.3 µM
EOL1 [24]
  inhibition at 15 µM: 26%
EOL1 [25]
  inhibition at 15 µM: 3%
